Assay outcomes from PubChem.
Most compounds without a hit are left out; they make up all but 2.2% or so of the library.
Mcl-1 Bim block: disrupts Bim peptide binding to human Mcl-1; Q07820; Bead-based flow cytometry, Bim peptide-Mcl-1 binding; inhibition, % at 10 µM; 190,000 compounds, 0.1% hits; AID 1009; in the data active means inhibition above about 40%;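 further: 0% = no compound tracer wells and 100% = peptide blocker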
Mcl1 Bid PPI: Mcl-1/Bid interaction inhibition | TR-FRET Mcl-1/Bid-Dy647 peptide binding, 1536-well | Q07820 | 220,000 compounds, 0.97% hits | inhibition, % at 21.7 µM;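 active means compounds that cut the binding signal by more than half at the single screening dose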;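 further: His-tagged Mcl-1 with europium anti-His antibody binding Bid BH3 peptide; 0% = Mcl-1 plus peptide wells and 100% = peptide-only wells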
Mcl1-Noxa inh: disrupts binding of human Mcl-1 to Noxa peptide; 220,000 compounds, 1.5% hits; TR-FRET Mcl-1/Noxa peptide binding, 2 h; inhibition, % at 21.7 µM; Q07820;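 active means compounds that cut the protein-peptide binding signal by more than 50% relative to plate controls in a single-dose test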;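 further: His-tagged Mcl-1 with rhodamine Noxa BH3 peptide and terbium anti-His antibody; 0% = Mcl-1 plus Noxa peptide wells and 100% = peptide-only wells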
EBV gp42 block: inhibitors of Epstein-Barr virus glycoprotein 42; Q1HVG2; inhibition, % (tested at 21.74 µM); 220,000 compounds, 0.42% hits; Fluorescence polarization binding assay, mP read-out; in the data active means inhibition above about 50%
Target sequence (Q1HVG2 whole entry, looked up): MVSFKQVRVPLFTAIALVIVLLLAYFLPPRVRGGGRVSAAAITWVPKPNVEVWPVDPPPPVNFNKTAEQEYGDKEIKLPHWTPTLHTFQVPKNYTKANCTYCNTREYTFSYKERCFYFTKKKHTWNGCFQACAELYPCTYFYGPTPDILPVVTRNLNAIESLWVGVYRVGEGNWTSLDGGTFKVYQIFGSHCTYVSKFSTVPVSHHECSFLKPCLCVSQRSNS
MCL1 BIM primary: MCL1-BIM-BH3 interaction inhibition (human) | Q07820 | GST-MCL1 / FITC-Bim-BH3 fluorescence polarization | inhibition, % at 10.9 µM | 320,000 compounds, 0.68% hits;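 active means inhibition above the mean inhibition of all tested compounds plus 3 SD, set per campaign, cut at about 40% in these data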;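 further: 0% = DMSO wells and 100% = unlabeled Bim-BH3 peptide control; higher means more loss of mP so more displacement of Bim peptide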
RBBP9 inh: human RBBP9 hydrolase inhibition | O75884 | recombinant RBBP9, FP-Rh probe fluorescence polarization | inhibition, % at 7.94 µM | 220,000 compounds, 0.2% hits | AID 1515;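 active means inhibition above the campaign mean of all tested compounds plus 3 SD, cut at about 14% in these data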;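 further: plate controls were DMSO wells with RBBP9 for no effect and wells lacking RBBP9 protein for full effect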
Target sequence (O75884 whole entry, looked up): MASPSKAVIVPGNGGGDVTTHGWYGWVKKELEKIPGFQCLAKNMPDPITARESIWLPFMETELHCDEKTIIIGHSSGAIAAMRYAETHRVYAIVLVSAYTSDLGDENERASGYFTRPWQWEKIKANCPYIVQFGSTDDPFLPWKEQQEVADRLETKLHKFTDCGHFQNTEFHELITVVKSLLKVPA
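System: RBBP9 protein | Quantity: 2.5 µM RBBP9 dispensing solution, before mixing | Reagent: FP-Rh probe, 375 nM dispensing solution | Timing: Enzyme-compound preincubation 30 min, then probe labeling 45 min, 25 °C | Measured by: Fluorescence polarization | Read-out: % inhibition | Replication: One well per compound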
* hit, by the source's call; / = not tested or not shown.

SMILES	Mcl-1 Bim block	Mcl1 Bid PPI	Mcl1-Noxa inh	EBV gp42 block	MCL1 BIM primary	RBBP9 inh
O=C(COC(=O)c1ccccc1NCCO)NCC1CCCCC1	/	/	/	/	-12	/
CCOC(=O)/C(C#N)=C\c1ccc(N2CCN(C/C=C/c3ccccc3)CC2)cc1	-1	-13	6	131*	-59	-1
CNC(=O)c1cc(Nc2nnc(-c3ccc(C)c(S(N)(=O)=O)c3)c3ccccc23)ccc1OC	/	/	/	/	-3	/
CCOC(=O)C1=C(c2ccccc2)NC(=O)NC1c1ccc(N(C)C)cc1 (configuration not stated)	-1	0	61*	-12	-2	-9
O=C(COCC(=O)NCc1ccccc1)NCc1ccccc1	49*	-19	4	4	-2	-7
COc1ccc2nc(SCC(=O)N(C)CC(=O)Nc3ccc(F)cc3)[nH]c2c1	/	/	/	/	-6	/
N=c1oc2ccc3ccccc3c2cc1-c1nc(-c2ccccc2)cs1	-2	-54	4	66*	-9	-9
CC(=O)c1cc2c(cc1NC(=O)CN1CCOCC1)OCO2	-1	-14	/	-9	8	-2
Cc1cn2c(-c3cccnc3)nnc2s1	-3	-11	-2	-21	0	-1
COC(=O)c1ccc(CNC(=O)c2c3c(nc4ccccc24)CCN(Cc2ccccc2)C3)cc1	-4	94*	26	-15	-9	-4
N#C/C(=C/c1ccc(F)cc1)c1nnc(NC(=O)c2ccccc2)s1	/	3	68*	-14	5	-4
O/N=C1/CCCSc2ccccc21	-2	2	86*	-32	9	-7
Cc1ccc(Nc2nc(=O)c3cccnc3s2)cc1	/	-18	-9	-15	-2	-10
Cc1ccc(C(=O)Nc2ccc(N3CCCC3)cc2)c(C)c1	-1	-32	75*	-11	6	-6
O=[N+]([O-])c1ccc(Sc2cccc3cccnc23)c2cccnc12	0	7	2	62*	0	3
O=C(CSc1nc2scc(-c3ccco3)c2c(=O)n1-c1ccccc1)NCC1CCCO1 (configuration not stated)	-1	3	56*	8	3	1
COc1ccccc1C(=O)NCc1ccccn1	-2	-40	-15	-18	8	3
NNc1nc(-c2ccccc2)cs1	-7	83*	4	-6	5	8
CCn1c(-c2ccccc2)csc1=Nc1ccc(O)cc1	1	-35	64*	-4	9	1
O=CNc1ccc(OC(=O)c2cncc(Br)c2)cc1	/	/	/	/	-6	/
Cc1ccc(C(=O)OCC(=O)Nc2ccc(N(C)C)cc2)cc1NC(=O)c1ccco1	0	-50	79*	-22	-6	-6
COc1cccc(NC(=O)C(=O)N/N=C/c2cc(C)n(-c3ccc(Cl)c(Cl)c3)c2C)c1	2	93*	-1	-6	4	-12
COc1ccc(-c2csc(NC(=S)NC(=O)/C=C/c3ccco3)n2)cc1Br	/	8	66*	-13	4	-1
CCn1c(SCC(=O)NC(=O)NCc2ccco2)nc2sc(C)c(C)c2c1=O	-1	-6	55*	11	26	-7
Cc1cc(NS(=O)(=O)c2ccc(Nc3nc(-c4ccc(O)cc4)cs3)cc2)no1	0	-39	69*	7	15	-9
SMILES	Mcl-1 Bim block	Mcl1 Bid PPI	Mcl1-Noxa inh	EBV gp42 block	MCL1 BIM primary	RBBP9 inh
O=C1C=Cc2ccccc2/C1=C/c1[nH]c(=O)[nH]c1O	/	-30	60*	-11	-6	-6
c1ccc(CCN(Cc2ccccc2)Cc2nc(C3CC3)no2)cc1	-2	-4	-13	-22	8	3
CC1(C)CC(CC(=O)O)(c2ccccc2)CCO1 (configuration not stated)	0	66*	-19	-18	5	-5
O=C(N/N=C/c1ccc(O)cc1O)c1ccc(CN2C(=O)c3cccc4cccc2c34)cc1	-1	-46	78*	11	7	6
O=C(NC(=S)Nc1ccc(S(=O)(=O)N2CCCCC2)cc1)c1cccs1	0	96*	1	1	16	-13
O=C1OC/C(=C(/O)c2ccc(Cl)cc2)C1=O	/	/	/	/	1	/
CCOc1ccc(NC(c2ccccn2)c2oc(CO)cc(=O)c2O)cc1 (configuration not stated)	-4	-73	63*	-17	28	5
Cc1nnc(SCC(=O)NC(=O)NCc2ccco2)n1Cc1ccccc1	-3	2	53*	21	8	-1
Cc1ccc(N2C(=O)c3cccc4c(C(=O)O)ccc(c34)C2=O)cc1	0	-2	8	-20	2	6
O=C(COc1ccccc1[N+](=O)[O-])N/N=C/C=C/c1ccco1	-1	-36	-12	-18	6	-9
CC(C)(C)N1CC(C(=O)Nc2ccc(C#N)cc2)CC1=O (configuration not stated)	/	/	/	/	14	/
O=C(NCCO)Nc1ccc2nsnc2c1	4	5	-13	-24	2	12
CCN(CC)c1ccc2cc(-c3nnc(-c4ccccc4)o3)c(=O)oc2c1	-15	6	-2	21	-46	5
CC(=O)N1CCCc2cc(S(=O)(=O)N3CCCC(C(=O)Nc4cccc(C)c4)C3)ccc21 (configuration not stated)	/	/	/	/	-6	/
O=C(Cc1cccs1)Nc1ccc(S(=O)(=O)N2CCCC2)cc1	0	-19	63*	25	21	1
CCN1CCN(Cc2c(C(=O)N/N=C(\C)c3ccc(Cl)c(Cl)c3)nnn2-c2nonc2N)CC1	/	/	/	/	2	/
CC(C)(C)C(=O)Nc1ccc(C(=O)Nc2cccc(Oc3ccc(C(=O)O)c(C(=O)O)c3)c2)cc1	/	/	/	/	6	/
COC(OC)c1ccnc(-c2ccc(OC(=O)c3cccs3)cc2)n1	-2	-9	9	59*	-2	-13
O=[N+]([O-])c1c(NCc2ccco2)ccc2nonc12	/	-9	-5	-8	-4	4
CCc1ccc(C(=O)NC2CCCCC2)s1	-3	61*	-3	7	4	-5
COc1ccccc1N1CCN(CC(=O)c2c(C)[nH]c3ccccc23)CC1	-2	76*	-8	-44	-5	4
O=C(CCC(=O)N(CC(=O)NC1CCCCC1)c1ccc(F)cc1)Nc1ccccn1	/	/	/	/	3	/
